The record followed here is ChEMBL document CHEMBL1649116, “Chloroquine is grossly overdosed and overused but well tolerated in Guinea-bissau” (Antimicrob Agents Chemother, 2009).

For data set [1], the species on record is Homo sapiens. Put plainly: Toxicity in malaria patient assessed as diarrhea on day 1 after treatment at quartile 1 of compound concentration. The format is organism-based. The settings on record: in vivo. An outline of the steps:
(§1)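 Mothers or guardians were questioned at each follow-up visit about the child's symptoms and drug intake. Children were grouped into quartiles by whole-blood chloroquine concentration 1 day after the end of treatment. Symptom frequency is given as n/N (%), and vomiting duration in days. Trend across quartiles was tested with the nonparametric test for trend.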

For data set [2], the species on record is Homo sapiens. Description: Toxicity in malaria patient assessed as diarrhea on day 1 after treatment at quartile 3 of compound concentration. The format is organism-based. The settings on record: in vivo. The essentials: as §1
The species named for data set [3] is Homo sapiens. Put plainly: Toxicity in malaria patient assessed as diarrhea on day 1 after treatment at quartile 2 of compound concentration. The settings on record: in vivo. The format is organism-based. An outline of the steps: as §1
The species named for data set [4] is Homo sapiens. Put plainly: Toxicity in malaria patient assessed as duration of vomiting at quartile 4 of compound concentration. The format is organism-based. The settings on record: in vivo. The essentials: as §1
Data set [5] is filed under the species Homo sapiens. Description: Toxicity in malaria patient assessed as vomiting on day 1 after treatment at quartile 2 of compound concentration. The format is organism-based. The settings on record: in vivo. An outline of the steps:
as §1

A short description of data set [6]: Drug level in malaria patient whole blood on day 4. The settings on record: human, read-out: Drug uptake. The format is ADME, tissue-based. The essentials: (§2)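 Observational study of 102 children in Guinea-Bissau given chloroquine unsupervised under routine prescribing, usually split into two to three daily doses of 6.6 mg kg−1. Whole blood was drawn 1, 4 and 14 days after the last reported dose for chloroquine and desethylchloroquine analysis. Values are medians with interquartile range, in nM.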

Data set [7] is described as follows: Drug level in malaria patient whole blood on day 14. The format is ADME, tissue-based. The settings on record: human, read-out: Drug uptake. The essentials:
as §2

For data set [8], the species on record is Homo sapiens. Put plainly: Toxicity in malaria patient assessed as diarrhea on day 1 after treatment at quartile 4 of compound concentration. The format is organism-based. The settings on record: in vivo. An outline of the steps: as §1
A short description of data set [9]: Drug level in malaria patient whole blood on day 1. The format is ADME, tissue-based. The settings on record: human, read-out: Drug uptake. An outline of the steps: as §2
Data set [10] is filed under the species Homo sapiens. Description: Toxicity in malaria patient assessed as duration of vomiting at quartile 2 of compound concentration. The format is organism-based. The settings on record: in vivo. The essentials: as §1
For data set [11], the species on record is Homo sapiens. Put plainly: Toxicity in malaria patient assessed as duration of vomiting at quartile 3 of compound concentration. The format is organism-based. The settings on record: in vivo. An outline of the steps: as §1
Data set [12] can be described thus: Volume of distribution in malaria patient. The format is ADME, organism-based. The settings on record: human, in vivo.
The species named for data set [13] is Homo sapiens. Put plainly: Toxicity in malaria patient assessed as vomiting on day 1 after treatment at quartile 3 of compound concentration. The format is organism-based. The settings on record: in vivo. The essentials:
as §1

The species named for data set [14] is Homo sapiens. Put plainly: Toxicity in malaria patient assessed as vomiting on day 1 after treatment at quartile 1 of compound concentration. The format is organism-based. The settings on record: in vivo. The essentials:
as §1

The nature of data set [15]: Plasma protein binding in healthy human. The format is ADME, cell-free. The settings on record: read-out: PPB.
Data set [16] is filed under the species Homo sapiens. Description: Toxicity in malaria patient assessed as duration of vomiting at quartile 1 of compound concentration. The format is organism-based. The settings on record: in vivo. The essentials:
as §1

For data set [17], the species on record is Homo sapiens. Put plainly: Toxicity in malaria patient assessed as vomiting on day 1 after treatment at quartile 4 of compound concentration. The format is organism-based. The settings on record: in vivo. The essentials:
as §1

Data set [18] can be described thus: Drug level in malaria patient whole blood assessed as desethychloroquine level on day 14. The format is ADME, tissue-based. The settings on record: human, read-out: Drug uptake. The essentials: as §2
Data set [19] is described as follows: Drug level in malaria patient whole blood assessed as desethychloroquine level on day 4. The format is ADME, tissue-based. The settings on record: human, read-out: Drug uptake. The essentials: as §2
Data set [20] is described as follows: Drug level in malaria patient whole blood assessed as desethychloroquine level on day 1. The format is ADME, tissue-based. The settings on record: human, read-out: Drug uptake. The essentials:
as §2

Usually Vd stands for the apparent volume that relates the amount in the body to the concentration in plasma or blood. The low end stands for little distribution into tissue, the high end for wide distribution into tissue.

For the compound `CCN(CC)CCCC(C)Nc1ccnc2cc(Cl)ccc12` (stereo not given) [CHLOROQUINE], the Activity in the data set listed under Homo sapiens [1] amounted to 42%; in the data set listed under Homo sapiens [2], 33%; in the data set filed under Homo sapiens [3] it was 64%; in the data set filed under Homo sapiens [5] it was 24%; in the data set listed under Homo sapiens [8], 21%; in the data set filed under Homo sapiens [13] it was 14%. Also, the Activity in the data set filed under Homo sapiens [14] is recorded as 25%; in the data set filed under Homo sapiens [17], 8%. The Time in the data set filed under Homo sapiens [4] turned out to be 0.5 days; in the data set listed under Homo sapiens [10] it was 1.1 days; in the data set filed under Homo sapiens [11] it was 0.5 days; in the data set listed under Homo sapiens [16], 1.4 days. Moreover, the concentration in [6] was 626 nM; in data set [7], 204 nM; in data set [9], 894 nM. In [12], this compound had a Vd of over 100 L/kg. Further, the fraction unbound in data set [15] stood at 0.5.
On to `CCNCCCC(C)Nc1ccnc2cc(Cl)ccc12` (stereo not given) [DESETHYLCHLOROQUINE], for which the results for the concentration in data set [18], in [19] and in [20] were 181 nM, 446 nM and 638 nM, respectively.
